Measurements as given in ChEMBL document CHEMBL3588768, “Synthesis and bioactivity of tripolinolate A from Tripolium vulgare and its analogs” (Bioorg Med Chem Lett, 2015).
The source made the active and inactive calls. The rule behind the calls is not given here.

Experiments:
[1] = system: U-87 MG; assay: Antiproliferative activity against human U87MG cells after 72 hrs by sulforhodamine B assay; format: functional, cell-based, U-87MG ATCC
Procedure, shortened: (§1)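 Sulforhodamine B assay on glioma (U251, U87-MG) and colorectal (HCT-15, SW620) cancer cells. Cells were exposed to a range of compound concentrations for 72 h, then stained with SRB. IC50 values were derived from the dose–response. Doxorubicin served as positive control.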

[2] = system: U-251; assay: Antiproliferative activity against human U251 cells after 72 hrs by sulforhodamine B assay; format: functional, cell-based; conditions: U-251, 72 h; procedure, shortened: as §1
[3] = system: HCT-15; assay: Antiproliferative activity against human HCT15 cells after 72 hrs by sulforhodamine B assay; format: functional, cell-based; conditions: HCT-15, 72 h; procedure, shortened: as §1
[4] = system: SW-620; assay: Antiproliferative activity against human SW620 cells after 72 hrs by sulforhodamine B assay; format: functional, cell-based; conditions: SW-620, 72 h; procedure, shortened: as §1
[5] = system: Staphylococcus aureus; assay: Antimicrobial activity against Staphylococcus aureus after 5 to 12 hrs by micro broth dilution assay; format: functional, organism-based
[6] = system: Escherichia coli; assay: Antimicrobial activity against Escherichia coli after 5 to 12 hrs by micro broth dilution assay; format: functional, organism-based

CCCC(=O)c1c(O)cc(O)cc1O[C@@H]1O[C@H](CO)[C@@H](O)[C@H](O)[C@H]1O
IC50 [1]: 3.89 µM | IC50 [2]: 19.7 µM | IC50 [3]: 1.91 µM | IC50 [4]: 0.41 µM | inhibition [5]: inactive | inhibition [6]: inactive

CCC(=O)OC/C=C/c1ccc(OC(=O)CC)c(OC)c1
IC50 [1]: 28.8 µM | IC50 [2]: 52.6 µM | IC50 [3]: 29.6 µM | IC50 [4]: 47.4 µM | inhibition [5]: inactive | inhibition [6]: inactive

CCCC(=O)OC/C=C/c1ccc(OC(C)=O)c(OC)c1
IC50 [1]: 18.5 µM | IC50 [2]: 33.3 µM | IC50 [3]: 22.8 µM | IC50 [4]: 10.2 µM | inhibition [5]: inactive | inhibition [6]: inactive

CC[C@H](C)C(=O)OC/C=C/c1ccc(OC(C)=O)c(OC)c1
IC50 [1]: 15 µM | IC50 [2]: 28.1 µM | IC50 [3]: 34.1 µM | IC50 [4]: 21.9 µM | inhibition [5]: inactive | inhibition [6]: inactive

CCCCCCCCCCCCCCCCCCCCOC(=O)/C=C/c1ccc(O)cc1
inhibition [5]: inactive | inhibition [6]: inactive

COc1cc(/C=C/COC(=O)CC(C)C)ccc1OC(=O)CC(C)C
inhibition [5]: inactive | inhibition [6]: inactive

CCC(=O)Oc1ccc(/C=C/COC(C)=O)cc1OC
inhibition [5]: inactive | inhibition [6]: inactive

O=C(/C=C/c1ccc(O)c(O)c1)O[C@@H]1[C@H](O)C[C@@](O)(C(=O)O)C[C@H]1OC(=O)/C=C/c1ccc(O)c(O)c1
inhibition [5]: inactive | inhibition [6]: inactive

CCC(=O)OC/C=C/c1ccc(OC(C)=O)c(OC)c1
inhibition [5]: inactive | inhibition [6]: inactive

CCCC(=O)OC/C=C/c1ccc(OC(=O)CCC)c(OC)c1
IC50 [1]: 17.3 µM | IC50 [2]: > 50 µM | IC50 [3]: 28.8 µM | IC50 [4]: 7.85 µM | inhibition [5]: inactive | inhibition [6]: inactive

COc1cc(/C=C/COC(=O)C(C)C)ccc1OC(C)=O
inhibition [5]: inactive | inhibition [6]: inactive

COc1cc(/C=C/COC(C)=O)ccc1OC(=O)C(C)C
inhibition [5]: inactive | inhibition [6]: inactive

COc1cc(/C=C/COC(=O)C(C)C)ccc1OC(=O)C(C)C
IC50 [1]: 29.4 µM | IC50 [2]: > 50 µM | IC50 [3]: 34.6 µM | IC50 [4]: 35.5 µM | inhibition [5]: inactive | inhibition [6]: inactive

COC(=O)/C=C/c1ccc(O)c(OC)c1
inhibition [5]: inactive | inhibition [6]: inactive

CCCCCCCCCCCCCCCCCCCCOC(=O)/C=C/c1ccc(O)c(OC)c1
IC50 [1]: 5.24 µM | IC50 [2]: 26.8 µM | IC50 [3]: 15.1 µM | IC50 [4]: 5.25 µM | inhibition [5]: inactive | inhibition [6]: inactive

CC1=C(C)C(=O)C(CC[C@](C)(O)CCC[C@H](C)CCC[C@H](C)CCCC(C)C)=C(C)C1=O
inhibition [5]: inactive | inhibition [6]: inactive

CCCC(=O)Oc1ccc(/C=C/COC(=O)CC(C)C)cc1OC
inhibition [5]: inactive | inhibition [6]: inactive

CC(C)[C@H](C)/C=C/[C@@H](C)[C@H]1CCC2=C3C=CC4=CC(=O)CC[C@]4(C)[C@H]3CC[C@@]21C
inhibition [5]: inactive | inhibition [6]: inactive
